# Experimental data taken from publication PMC8602434 (Drugs in R&D, 2021).
# Tests used:
# Type in all cases: in vivo
# [1] = Rat 28-day toxicology study with toxicokinetic analysis, sc
# Outline: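 Male and female CD Sprague Dawley rats (233–264 g male, 172–201 g female). 28-day toxicology study (70 per sex) with daily sc dosing at 0, 1.0, 5.0 or 25.0 mg/kg/day. Blood drawn via sublingual vein, three animals per sex per dose at each time point. Noncompartmental analysis of mean concentration–time data gave AUClast, Cmax, tmax and t½.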
# [2] = Dog 28-day toxicology study with pharmacokinetic analysis, sc
# [3] = Healthy volunteers, multiple-dose arm, sc once daily for 7 days; conditions: human
# Outline: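 Double-blind, placebo-controlled abdominal sc dosing once daily for 7 days: 1.0 or 3.0 mg, cohorts of 10 (8 active, 2 placebo). Serial blood on Day 1 (predose to 24 h), peak/trough on Days 2–6, Day 7 (predose to 16 h), then to 48 h after last dose. Validated bioanalytical method. Noncompartmental: Day 7 values as steady state, AUCτ, accumulation ratio. AEs recorded.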
# [4] = 1.0 mg sc once daily, Day 7, geometric mean, n=5
# [5] = 1.0 mg sc once daily, Day 7, median, n=5
# [6] = 1.0 mg sc once daily, Day 7, median, n=8
# [7] = 3.0 mg sc once daily, Day 1, geometric mean, n=7
# [8] = 3.0 mg sc once daily, Day 1, geometric mean, n=8
# [9] = 3.0 mg sc once daily, Day 1, median, n=7
# [10] = 3.0 mg sc once daily, Day 1, median, n=8
# [11] = 3.0 mg sc once daily, Day 7, geometric mean, n=8
# [12] = 3.0 mg sc once daily, Day 7, mean (SD), n=8
# [13] = 3.0 mg sc once daily, Day 7, median, n=6
# [14] = 3.0 mg sc once daily, Day 7, median, n=8
compound,measurement,setting,value
CCCC[C@H](NC(C)=O)C(=O)N[C@H]1CCC(=O)NC[C@@H](C(=O)N[C@@H](Cc2c[nH]c3ccccc23)C(N)=O)NC(=O)[C@H](CCCNC(=N)N)NC(=O)[C@@H](Cc2ccccc2)NC(=O)[C@H](Cc2c[nH]cn2)NC1=O [PL8177],tmax,"[1]; rat F, 1.0 mg/kg sc daily, Day 14 (truncated curve, 3 data points)",30 min
same,tmax,"[1]; rat F, 1.0 mg/kg sc daily, Day 28",30 min
same,tmax,"[1]; rat F, 5.0 mg/kg sc daily, Day 14 (truncated curve, 3 data points)",60 min
same,tmax,"[1]; rat F, 25.0 mg/kg sc daily, Day 14 (truncated curve, 3 data points)",30 min
same,tmax,"[1]; rat F, 25.0 mg/kg sc daily, Day 28",30 min
same,tmax,"[1]; rat M, 1.0 mg/kg sc daily, Day 1",30 min
same,tmax,"[1]; rat M, 1.0 mg/kg sc daily, Day 14 (truncated curve, 3 data points)",30 min
same,tmax,"[1]; rat M, 1.0 mg/kg sc daily, Day 28",30 min
same,tmax,"[1]; rat M, 5.0 mg/kg sc daily, Day 14 (truncated curve, 3 data points)",60 min
same,tmax,"[1]; rat M, 5.0 mg/kg sc daily, Day 28",30 min
same,tmax,"[1]; rat M, 25.0 mg/kg sc daily, Day 28",15 min
same,"Accumulation ratio (Rac), AUClast day 28/AUClast day 1",[2]; 1.5- and 9.0-mg doses as printed,0.8
same,"Accumulation ratio (Rac), AUClast day 28/AUClast day 1",[2]; 40-mg dose,1.8
same,"Difference between mean Cmax and AUClast values, multiple-dose versus single-dose",[2]; sc,< 2 fold
same,t½,"[3]; 1.0 mg sc once daily, Day 1, geometric mean, n=6",246 min
same,CL/F,"[3]; 1.0 mg sc once daily, Day 1, median, n=6",20.2 L/h
same,AI (accumulation index),[3]; [4],1.1
same,t½,[3]; [4],402 min
same,AUCτ,"[3]; 1.0 mg sc once daily, Day 7, geometric mean, n=8",51.2 ng·h/mL
same,AI (accumulation index),"[3]; 1.0 mg sc once daily, Day 7, mean (SD), n=5",1.1 (0.1)
same,AUCτ,"[3]; 1.0 mg sc once daily, Day 7, mean (SD), n=8",52.9 (15.0) ng·h/mL
same,AI (accumulation index),[3]; [5],1.1
same,AUC∞,[3]; [5],51.8 ng·h/mL
same,Vd/Fss,[3]; [5],174 L
same,AUCτ,[3]; [6],48.3 ng·h/mL
same,tmax,[3]; [6],30 min
same,AUC∞,[3]; [7],169.0 ng·h/mL
same,AUC∞/dose,[3]; [7],56.5 ng·h/mL/mg
same,Cmax,[3]; [8],53.7 ng/mL
same,Cmax/dose,[3]; [8],17.9 ng/mL/mg
same,AUC∞/dose,"[3]; 3.0 mg sc once daily, Day 1, mean (SD), n=7",57.2 (10.2) ng·h/mL/mg
same,Cmax/dose,"[3]; 3.0 mg sc once daily, Day 1, mean (SD), n=8",18.1 (3.2) ng/mL/mg
same,AUC∞,[3]; [9],159.0 ng·h/mL
same,AUC∞/dose,[3]; [9],53.0 ng·h/mL/mg
same,CL/F,[3]; [9],18.9 L/h
same,t½,[3]; [9],576 min
same,AUC0–t,[3]; [10],145.0 ng·h/mL
same,Cmax,[3]; [10],50.0 ng/mL
same,AI (accumulation index),"[3]; 3.0 mg sc once daily, Day 7, geometric mean, n=6",1.4
same,AUCτ,[3]; [11],174.0 ng·h/mL
same,AUCτ/dose,[3]; [11],58.1 ng·h/mL/mg
same,Cmax/dose,[3]; [11],19.1 ng/mL/mg
same,AI (accumulation index),"[3]; 3.0 mg sc once daily, Day 7, mean (SD), n=6",1.4 (0.2)
same,AUCτ,[3]; [12],177.0 (36.0) ng·h/mL
same,AUCτ/dose,[3]; [12],59.1 (12.0) ng·h/mL/mg
same,Cmax/dose,[3]; [12],19.5 (4.52) ng/mL/mg
same,AI (accumulation index),[3]; [13],1.3
same,AUC∞,[3]; [13],200.0 ng·h/mL
same,AUCτ,[3]; [14],171.0 ng·h/mL
same,AUCτ/dose,[3]; [14],57.1 ng·h/mL/mg
same,"AEs leading to study discontinuation, serious AEs, or severe AEs",[3]; multiple-dose arm,no reports
same,Dose linearity for AUC∞ and Cmax,[3]; multiple-dose arm,inconclusive
same,Intact drug excreted in the urine,[3]; multiple-dose arm,≤ 1%
same,Most commonly reported AEs,[3]; multiple-dose arm,"injection-site pain, erythema, and induration"
same,Time after dosing at which Cmax was generally reached (tmax),[3]; multiple-dose arm,15 to 45 min
